From ChEMBL document CHEMBL4033653, “Effect of 1,2,3-triazole salts, non-classical bioisosteres of miltefosine, on Leishmania amazonensis” (Bioorg Med Chem, 2017)
pIC50: −log10 of the molar value.

Key:
Leishmania amazonensis [1] = test: Induction of mitochondrial membrane potential loss in Leishmania amazonensis IFLA/BR/1967/PH8 promastigotes at 10 uM after 24 hrs by JC-1 staining-based spectrofluorometric analysis relative to control; type: functional
Summary of the method: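 Exponential WT promastigotes (1x10^7 cells/mL) treated 24 h at 25 °C; washed, JC-1 loaded, read at 485/528 and 540/600 nm; Δψm as 600/528 ratio, untreated = 100%; FCCP 20.0 µM for 30 min as positive control; three experiments in triplicate.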

Leishmania amazonensis [2] = test: Induction of ROS accumulation in Leishmania amazonensis IFLA/BR/1967/PH8 promastigotes at 2.5 uM after 72 hrs by H2DCFDA staining-based fluorometric analysis relative to control; type: functional
Summary of the method: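 WT (PH8) promastigotes in exponential phase, untreated or exposed to 2.5–20.0 µM at 25 °C. Cells adjusted to 2x10^7 promastigotes in PBS, then loaded with H2DCFDA for 30 min in the dark at room temperature. Fluorescence read at ex 485/em 528 nm. Positive control was miltefosine 22.0 µM. Reported as arbitrary fluorescence units, mean of three independent experiments.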

Leishmania amazonensis [3] = test: Induction of apoptosis in Leishmania amazonensis IFLA/BR/1967/PH8 promastigotes assessed as necrotic population at 20 uM after 24 hrs by Annexin V-FITC/PI staining based flow cytometric analysis (reference value: 0.03%); type: functional
Summary of the method: (§1)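 Exponential-phase WT promastigotes (1x10^7 cells/mL) cultured 24 h at 25 °C; stained annexin V-FITC plus PI, flow cytometry with 10,000 events gated on parasites; quadrant percentages; three independent experiments.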

Leishmania amazonensis [4] = test: Induction of mitochondrial membrane potential loss in Leishmania amazonensis IFLA/BR/1967/PH8 promastigotes at 2.5 uM after 24 hrs by JC-1 staining-based spectrofluorometric analysis relative to control; type: functional
Summary of the method: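 Exponential-phase WT (PH8) promastigotes at 1x10^7 cells/mL, treated 24 h at 25 °C with 2.5–20.0 µM, then harvested, washed and loaded with JC-1. Fluorescence read at 485/528 and 540/600 nm; ΔΨm taken as the 600/528 ratio. Untreated control set to 100%. Positive control was FCCP 20.0 µM for 30 min. Three experiments in triplicate.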

[5] = Selectivity index, ratio of CC50 for mouse peritoneal macrophages to IC50 for Leishmania amazonensis IFLA/BR/1967/PH8 amastigotes transfected with red fluorescent protein
Summary of the method: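 SI = CC50 for mouse peritoneal macrophages / RFP amastigote IC50. […] IC50: macrophages infected with RFP-expressing PH8 parasites, treated with 0.78–100.0 µM for 72 h; fluorescence read at 540 nm excitation/600 nm emission. Three experiments in duplicate.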

Leishmania amazonensis [6] = test: Induction of ROS accumulation in Leishmania amazonensis IFLA/BR/1967/PH8 promastigotes at 5 uM after 72 hrs by H2DCFDA staining-based fluorometric analysis relative to control; type: functional
Summary of the method: (§2)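 WT exponential-phase promastigotes treated at 25 °C; adjusted to 2x10^7 cells in PBS, loaded with H2DCFDA 30 min dark at room temperature; fluorescence 485/528 nm versus untreated; three independent experiments.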

Leishmania amazonensis [7] = test: Antileishmanial activity against Leishmania amazonensis IFLA/BR/1967/PH8 amastigotes transfected with red fluorescent protein infected in murine macrophages after 72 hrs by fluorometric analysis; type: functional; conditions: IFLA/BR/1967/PH8, 72 h
Summary of the method: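 Infected murine macrophages treated 0.78-100.0 µM for 72 h; fluorescence read at 540/600 nm for RFP parasites (PH8) and 485/528 nm for GFP parasites (Josefa strain); IC50 from three independent experiments in duplicate.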

[8] = Hemolytic activity in human erythrocytes at 9.4 to 150 uM relative to control; type: ADME, cell-based, Erythrocyte; conditions: read-out: Activity
Summary of the method: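 Fresh human red cells suspended in PBS incubated with the compound; 1% saponin as positive control, untreated as negative; three experiments in triplicate.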

Leishmania amazonensis [9] = test: Induction of apoptosis in Leishmania amazonensis IFLA/BR/1967/PH8 promastigotes assessed as late apoptotic population at 20 uM after 24 hrs by Annexin V-FITC/PI staining based flow cytometric analysis (reference value: 2.62%); type: functional; summary of the method: as §1
Leishmania amazonensis [10] = test: Induction of ROS accumulation in Leishmania amazonensis IFLA/BR/1967/PH8 promastigotes at 10 uM after 72 hrs by H2DCFDA staining-based fluorometric analysis relative to control; type: functional; summary of the method: as §2
[11] = Selectivity index, ratio of CC50 for mouse peritoneal macrophages to IC50 for Leishmania amazonensis IFLA/BR/1967/PH8 amastigotes
Summary of the method: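 SI = CC50 for mouse peritoneal macrophages / amastigote IC50. […] IC50: WT-infected macrophages treated with 0.78–100.0 µM in sterile water; burden scored by counting amastigotes and infected/uninfected cells in at least 200 macrophages. Three experiments in duplicate.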

Leishmania amazonensis [12] = test: Induction of lipid inclusions in Leishmania amazonensis IFLA/BR/1967/PH8 promastigotes at 20 uM after 24 hrs by Nile Red satining-based spectrofluorometric analysis relative to control; type: functional
Summary of the method: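 WT (PH8) promastigotes at 1x10^7 cells/mL in exponential phase, cultured 24 h at 25 °C with or without 2.5–20.0 µM. Parasites incubated with Nile Red, then fluorescence measured spectrofluorometrically. Reported as arbitrary fluorescence units versus untreated parasites, mean of three experiments run in triplicate.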

Leishmania amazonensis [13] = test: Antileishmanial activity against Leishmania amazonensis WHOM/BR/75/Josefa promastigotes transfected with green fluorescent protein after 72 hrs by MTT assay; type: functional
Leishmania amazonensis [14] = test: Antileishmanial activity against Leishmania amazonensis IFLA/BR/1967/PH8 amastigotes infected in murine macrophages after 72 hrs by fluorometric analysis; type: functional; conditions: IFLA/BR/1967/PH8, 72 h
Leishmania amazonensis [15] = test: Induction of apoptosis in Leishmania amazonensis IFLA/BR/1967/PH8 promastigotes assessed as necrotic population at 5 uM after 24 hrs by Annexin V-FITC/PI staining based flow cytometric analysis (reference value: 0.03%); type: functional; summary of the method: as §1
Leishmania amazonensis [16] = test: Induction of apoptosis in Leishmania amazonensis IFLA/BR/1967/PH8 promastigotes assessed as early apoptotic population at 10 uM after 24 hrs by Annexin V-FITC/PI staining based flow cytometric analysis (reference value: 5.29%); type: functional; summary of the method: as §1
Leishmania amazonensis [17] = test: Induction of ROS accumulation in Leishmania amazonensis IFLA/BR/1967/PH8 promastigotes at 20 uM after 72 hrs by H2DCFDA staining-based fluorometric analysis relative to control; type: functional; summary of the method: as §2
Leishmania amazonensis [18] = test: Antileishmanial activity against Leishmania amazonensis IFLA/BR/1967/PH8 amastigotes infected in murine macrophages at 1.8 uM incubated for 72 hrs followed by compound washout measured after 72 hrs by microscopic method relative to control; type: functional; conditions: IFLA/BR/1967/PH8, 72 h
Summary of the method: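 Macrophages infected with WT PH8 parasites treated 72 h at 33 °C, 5% CO2; washed twice in PBS, then held in drug-free Warren's medium + 10% serum at 25 °C for 72 h; viable promastigotes counted microscopically versus untreated; three independent experiments in duplicate.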

Leishmania amazonensis [19] = test: Induction of apoptosis in Leishmania amazonensis IFLA/BR/1967/PH8 promastigotes assessed as early apoptotic population at 2.5 uM after 24 hrs by Annexin V-FITC/PI staining based flow cytometric analysis (reference value: 5.29%); type: functional

For `CC(=O)[O-].CCCCCCCCCCn1cc(CO)[n+](C)n1`, the Activity (Leishmania amazonensis [1]) was 32.5%, the Activity (Leishmania amazonensis [2]) was 38.4% and the Activity (Leishmania amazonensis [3]) was 3.97%. For the same compound, the Activity (Leishmania amazonensis [4]) was 37.5%, the “Ratio CC50/IC50” value [5] was 115.9 and the Activity (Leishmania amazonensis [6]) was 40.7%. For the same compound, the pIC50 (Leishmania amazonensis [7]) was 6.00, the hemolysis at up to 150 µM [8] was under 5% and the Activity (Leishmania amazonensis [9]) was 16.88%. The Activity (Leishmania amazonensis [10]) was 54%, the “Ratio CC50/IC50” value [11] was 128.8 and the “fold change (FC)” value (Leishmania amazonensis [12]) was 2.5. The pIC50 (Leishmania amazonensis [13]) was 5.48, the pIC50 (Leishmania amazonensis [14]) was 6.05 and the Activity (Leishmania amazonensis [15]) was 0.3%. It also gave an Activity (Leishmania amazonensis [16]) of 28.56%, an Activity (Leishmania amazonensis [17]) of 75.5% and an inhibition at 1.8 µM (Leishmania amazonensis [18]) of 69%. It also gave an Activity (Leishmania amazonensis [19]) of 30.6%.
